Calls of active or inactive are those of the source. The rule behind the calls is not given here.
What was measured:
Homo sapiens [1] = organism: Homo sapiens; assay: Ratio of Kinact/Ki for immunoproteasome-20S subunit beta5i in human PBMC to Kinact/Ki for constitutive proteasome 20S subunit beta5c in human RBC
[2] = target: T1, Proteasome subunit beta type-8 (Homo sapiens) (UniProt P28062); assay: Ratio of Kinact to Ki for immunoproteasome-20S subunit beta5i in human PBMC using suc-LLVY-AMC as substrate measured for 120 mins by fluorescence analysis
T1 sequence (whole entry): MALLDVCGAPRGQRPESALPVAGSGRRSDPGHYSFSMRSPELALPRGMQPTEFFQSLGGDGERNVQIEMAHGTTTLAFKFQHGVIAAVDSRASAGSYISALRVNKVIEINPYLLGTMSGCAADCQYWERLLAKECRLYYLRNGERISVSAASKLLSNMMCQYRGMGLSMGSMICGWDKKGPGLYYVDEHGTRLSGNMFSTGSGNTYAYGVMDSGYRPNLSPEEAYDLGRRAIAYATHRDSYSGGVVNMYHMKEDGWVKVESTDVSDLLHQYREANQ
Outline: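 Progress curves of hu i-20S suc-LLVY-AMC hydrolysis recorded at several inhibitor concentrations. kobs for each curve fitted to equation I. kobs plotted against inhibitor concentration and fitted hyperbolically (two-step mechanism) to give kinact/KI.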

[3] = target: T1, Proteasome subunit beta type-8 (Homo sapiens); assay: Inhibition of immunoproteasome-20S subunit beta5i in human PBMC assessed as substrate hydrolysis using suc-LLVY-AMC as substrate by fluorescence analysis; settings: TDE = time-dependent effect
Outline: (§1)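 Purified human i-20S preincubated with inhibitor for 15 min before suc-LLVY-AMC was added; inhibitor ranged from 9.8 nM to 100 μM. AMC fluorescence release read. IC50 from the concentration–response; where β2i/β1i inhibition exceeded 80% at 100 μM, IC50 was also determined.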

Homo sapiens [4] = organism: Homo sapiens; assay: Inhibition of constitutive proteasome 20S subunit beta5c in human RBC assessed as substrate hydrolysis using suc-LLVY-AMC as substrate measured for 120 mins by fluorescence analysis
[5] = target: T2, Proteasome subunit beta type-8 (Homo sapiens, UniProt P28062); assay: (§2) Inhibition of immunoproteasome-20S subunit beta5i in human PBMC assessed as substrate hydrolysis using suc-LLVY-AMC as substrate measured for 120 mins by fluorescence analysis
T2 sequence (P28062 whole entry): T1 sequence (whole entry)

[6] = target: T1, Proteasome subunit beta type-8 (Homo sapiens); assay: as §2
[7] = target: T2, Proteasome subunit beta type-8; assay: Inhibition of immunoproteasome-20S subunit beta5i in human PBMC assessed as substrate hydrolysis using suc-LLVY-AMC as substrate preincubated for 15 mins prior to substrate challenge measured for 120 mins by fluorescence analysis; outline: as §1
[8] = target: T1, Proteasome subunit beta type-8 (Homo sapiens); assay: Inhibition of immunoproteasome 20S subunit beta5i in human Karpas 1106p cells assessed as accumulation of polyubiquitinylated proteins at 2.5 to 25 uM after 4 hrs by western blot analysis; type: cell-based
Outline: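 Karpas 1106p cells treated with inhibitor at the indicated concentrations for 4 h at 37 °C. Polyubiquitinated proteins then detected by Western blot.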

[9] = target: T1, Proteasome subunit beta type-8 (Homo sapiens); assay: Inhibition of immunoproteasome 20S subunit beta5i in human Karpas 1106p cell extract at 100 uM
Outline: (§3)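 Cell-free extracts of Karpas 1106p cells incubated with inhibitor at various concentrations. β5i activity in the lysate then measured; reported as percent inhibition at each concentration.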

[10] = Half life of the compound in RPMI medium at 75 uM by UPLC/MS analysis; type: physicochemical
Outline: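 Stability measured in tissue culture medium; reported as t1/2 in minutes.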

[11] = target: T1, Proteasome subunit beta type-8 (Homo sapiens); assay: Inhibition of immunoproteasome 20S subunit beta5i in human Karpas 1106p cell extract at 1 uM; outline: as §3
26S proteasome = assay: Inhibition of chymotrypsin-like activity of 26S proteasome in intact human Karpas 1106p cells assessed as substrate hydrolysis using Suc-LLVY-(D)-aminoluciferin as substrate after 3 hrs by cell-based Proteasome-Glo assay
Outline: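 Intact Karpas 1106p cells, a human lymphoma line that expresses i-20S constitutively without IFN-γ or TNF-α stimulation. 26S proteasome activity read by cell-based Proteasome-Glo luminescence over a range of inhibitor concentrations. EC50 derived from the dose–response.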

[12] = target: T1, Proteasome subunit beta type-8 (Homo sapiens); assay: Inhibition of immunoproteasome 20S subunit beta5i in human Karpas 1106p cell extract at 10 uM; outline: as §3
[13] = target: T1, Proteasome subunit beta type-8 (Homo sapiens); settings: 10 to 100 nM
[14] = target: T1, Proteasome subunit beta type-8 (Homo sapiens); settings: 1 nM

| Structure (SMILES) | Ratio (Homo sapiens [1]) | Ratio [2] | inhibition [3] | Ratio (Homo sapiens [4]) | Ki [5] | Kinact [6] | IC50 [7] | inhibition [8] | inhibition [9] | half-life at 75 µM [10] | inhibition [11] | EC50 (26S proteasome) | inhibition [12] | inhibition [13] | inhibition [14] |
| --- | --- | --- | --- | --- | --- | --- | --- | --- | --- | --- | --- | --- | --- | --- | --- |
| CC(=O)N[C@@H](Cc1ccccc1)C(=O)Nc1ccc(-c2nsc(=O)o2)cc1 | 1490 | 193 M⁻¹ s⁻¹ | tde | 0.13 M⁻¹ s⁻¹ | 520 nM | 0.0001 s⁻¹ |  |  |  |  |  |  |  |  |  |
| Cc1sc(-c2nsc(=O)o2)cc1[N+](=O)[O-] | 100 | 1010 M⁻¹ s⁻¹ |  | 10.1 M⁻¹ s⁻¹ | 760 nM | 0.00077 s⁻¹ | 220 nM |  |  |  |  |  |  |  |  |
| O=c1oc(-c2ccc(-c3ccccc3)cc2)ns1 | 4750 | 1090 M⁻¹ s⁻¹ |  | 0.23 M⁻¹ s⁻¹ | 1400 nM | 0.00154 s⁻¹ |  |  |  |  |  |  |  |  |  |
| O=c1oc(-c2cccc(F)c2)ns1 | 1.5 | 20 M⁻¹ s⁻¹ |  | 13.2 M⁻¹ s⁻¹ |  |  |  |  |  |  |  |  |  |  |  |
| CC(=O)N[C@H](Cc1ccccc1)C(=O)Nc1cccc(-c2nsc(=O)o2)c1 | 19 | 6.6 M⁻¹ s⁻¹ |  | 0.34 M⁻¹ s⁻¹ |  |  |  |  |  |  |  |  |  |  |  |
| CC(=O)Nc1cccc(-c2nsc(=O)o2)c1 | 26 | 83 M⁻¹ s⁻¹ |  | 3.2 M⁻¹ s⁻¹ |  |  |  | Active | Active | 1.36 h | 60% | 4200 nM | > 90% |  |  |
| O=c1oc(-c2ccccc2)ns1 | 8 | 118 M⁻¹ s⁻¹ | tde | 14.8 M⁻¹ s⁻¹ | 7900 nM | 0.00093 s⁻¹ |  |  |  |  |  |  |  |  |  |
| O=c1oc(-c2cccc(-c3ccccc3)c2)ns1 | 420 | 168 M⁻¹ s⁻¹ | tde | 0.4 M⁻¹ s⁻¹ | 6000 nM | 0.001 s⁻¹ |  |  |  |  |  |  |  |  |  |
| CC(C)C[C@H](NC(=O)[C@H](Cc1ccccc1)NC(=O)c1cnccn1)B(O)O |  |  |  |  |  |  |  |  |  |  |  |  |  | 90% | 58% |
| O=c1oc(-c2cc(O)c(O)c(O)c2)ns1 | 171 | 239 M⁻¹ s⁻¹ | tde | 1.4 M⁻¹ s⁻¹ | 1700 nM | 0.00042 s⁻¹ |  |  |  |  |  |  |  |  |  |
| CC(=O)N[C@H](Cc1ccccc1)C(=O)Nc1ccc(-c2nsc(=O)o2)cc1 | 215 | 151 M⁻¹ s⁻¹ |  | 0.7 M⁻¹ s⁻¹ | 3500 nM | 0.00053 s⁻¹ |  | Active | Active | 0.878 h | 40% | 15400 nM | 65% |  |  |
| O=c1oc(-c2ccc3[nH]ccc3c2)ns1 | 1730 | 225 M⁻¹ s⁻¹ | tde | 0.13 M⁻¹ s⁻¹ | 1100 nM | 0.00026 s⁻¹ |  |  |  |  |  |  |  |  |  |
| O=c1oc(-c2cccc([N+](=O)[O-])c2)ns1 | 89 | 913 M⁻¹ s⁻¹ | tde | 10.3 M⁻¹ s⁻¹ | 420 nM | 0.00038 s⁻¹ |  |  |  |  |  |  |  |  |  |
| O=c1oc(-c2cccc(CN3CCOCC3)c2)ns1 | 93 | 214 M⁻¹ s⁻¹ | tde | 2.3 M⁻¹ s⁻¹ | 1200 nM | 0.00026 s⁻¹ |  |  |  |  |  |  |  |  |  |
| O=c1oc(-c2ccccn2)ns1 | 645 | 129 M⁻¹ s⁻¹ |  | 0.2 M⁻¹ s⁻¹ | 2000 nM | 0.00025 s⁻¹ |  |  |  |  |  |  |  |  |  |
| O=c1oc(-c2ccccc2C(F)(F)F)ns1 | 117 | 187 M⁻¹ s⁻¹ | tde | 1.6 M⁻¹ s⁻¹ | 1800 nM | 0.00033 s⁻¹ |  |  |  |  |  |  |  |  |  |
| CC(C)(C)OC(=O)Nc1ccc(-c2nsc(=O)o2)cc1 | 142 | 341 M⁻¹ s⁻¹ |  | 2.4 M⁻¹ s⁻¹ | 1100 nM | 0.00037 s⁻¹ |  |  |  |  |  |  |  |  |  |
| [N-]=[N+]=Nc1ccc(-c2nsc(=O)o2)cc1 | 11 | 263 M⁻¹ s⁻¹ | tde | 23.7 M⁻¹ s⁻¹ | 3500 nM | 0.00092 s⁻¹ |  |  |  |  |  |  |  |  |  |

From ChEMBL document CHEMBL3259678 (ACS Med Chem Lett, 2014)
